In ChEMBL document CHEMBL1128545, “Effect of a chiral 4-alkyl substituent in hallucinogenic amphetamines” (J Med Chem, 1995):

Columns and labels:
[1] = target: Serotonin 2 (5-HT2) receptor (Rattus norvegicus, UniProt P30994+P08909+P14842); assay: Binding affinity against 5-hydroxytryptamine 2 receptor from rat frontal cortex using [125]-(R)-DOI as radioligand; type: tissue-based
In short: (§1)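 Rat frontal cortex (male Sprague–Dawley) homogenized in 0.32 M sucrose, preincubated twice 10 min at 37 °C; assay in 50 mM Tris HCl pH 7.4 with EDTA, ascorbate, 10 mM MgCl2, 10 µM pargyline, 200–400 µg protein. Triplicates, 3–4 experiments; parameters fitted by EBDA/LIGAND.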

Rattus norvegicus [2] = species on record: Rattus norvegicus; assay: Potency against LSD trained rat, activity is expressed as ED50; type: functional
Rattus norvegicus [3] = assay: Percentage of rats selecting the drug lever (% SDL) for dose 0.87(umol/kg); type: functional
In short: (§2)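 Drugs are given ip in saline. Test sessions run under extinction and end at 50 presses on one lever. Rats must hold 85% accuracy on training days. The read-out is the percentage of rats choosing the drug lever at each dose.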

Rattus norvegicus [4] = assay: Percentage of rats selecting the drug lever (% SDL) for dose 1.74(umol/kg); type: functional; in short: as §2
Rattus norvegicus [5] = assay: Percentage of rats selecting the drug lever (% SDL) for dose 3.48(umol/kg); type: functional; in short: as §2
Rattus norvegicus [6] = assay: Percentage of rats selecting the drug lever (% SDL) for dose 5.22(umol/kg); type: functional; in short: as §2
[7] = Hill coefficient of the compound
In short: as §1, with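 “protein. Displacement of 0.25 nM [125I]-(R)-DOI, 15 min at 37 °C, GF/C filtration, γ-counting.” for “protein.”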

Rattus norvegicus [8] = assay: Percentage of rats selecting the drug lever (% SDL) for dose 13.91(umol/kg); type: functional; in short: as §2
Rattus norvegicus [9] = assay: Percentage of rats selecting the drug lever (% SDL) for dose 6.96(umol/kg); type: functional; in short: as §2
Rattus norvegicus [10] = assay: Percentage of rats selecting the drug lever (% SDL) for dose 3.48 (umol/kg); type: functional; in short: as §2
Rattus norvegicus [11] = assay: Percentage of rats selecting the drug lever (% SDL) for dose 0.51(umol/kg); type: functional; in short: as §2
Rattus norvegicus [12] = assay: Percentage of rats selecting the drug lever (% SDL) for dose 0.77(umol/kg); type: functional; in short: as §2
Rattus norvegicus [13] = assay: Percentage of rats selecting the drug lever (% SDL) for dose 1.02(umol/kg); type: functional; in short: as §2
Rattus norvegicus [14] = assay: Percentage of rats selecting the drug lever (% SDL) for dose 2.04(umol/kg); type: functional; in short: as §2
Rattus norvegicus [15] = assay: Percentage of rats selecting the drug lever (% SDL) for dose 0.012 (umol/kg); type: functional; in short: as §2
Rattus norvegicus [16] = assay: Percentage of rats selecting the drug lever (% SDL) for dose 0.024(umol/kg); type: functional; in short: as §2
Rattus norvegicus [17] = assay: Percentage of rats selecting the drug lever (% SDL) for dose 0.047(umol/kg); type: functional; in short: as §2
Rattus norvegicus [18] = assay: Percentage of rats selecting the drug lever (% SDL) for dose 0.093(umol/kg); type: functional; in short: as §2
Rattus norvegicus [19] = assay: Percentage of rats selecting the drug lever (% SDL) for dose 0.186 (umol/kg); type: functional; in short: as §2

## CC[C@@H](C)c1cc(OC)c(CC(C)N)cc1OC (stereo partly drawn)
[1]
  Ki: 7.84 nM
Rattus norvegicus [2]
  ED50: 3.08 µmol/kg
Rattus norvegicus [3]
  SDL: 0%
Rattus norvegicus [4]
  SDL: 25%
Rattus norvegicus [5]
  SDL: 50%
Rattus norvegicus [6]
  SDL: 80%
[7]
  Hill coefficient: 1

## CC[C@H](C)c1cc(OC)c(CC(C)N)cc1OC (stereo partly drawn)
[1]
  Ki: 7.87 nM
Rattus norvegicus [2]
  ED50: 4.76 µmol/kg
[7]
  Hill coefficient: 1.06

## CCC(C)c1cc(OC)c(CC(C)N)cc1OC (stereo not drawn)
Rattus norvegicus [2]
  ED50: 3.69 µmol/kg
Rattus norvegicus [4]
  SDL: 18%
Rattus norvegicus [8]
  SDL: 90%
Rattus norvegicus [9]
  SDL: 70%
Rattus norvegicus [10]
  SDL: 60%

## COc1cc(CC(C)N)c(OC)cc1C (stereo not drawn) [DOM]
Rattus norvegicus [2]
  ED50: 0.61 µmol/kg
Rattus norvegicus [11]
  SDL: 13%
Rattus norvegicus [12]
  SDL: 67%
Rattus norvegicus [13]
  SDL: 67%
Rattus norvegicus [14]
  SDL: 100%
[7]
  Hill coefficient: 0.89

## CCN(CC)C(=O)[C@@H]1C=C2c3cccc4[nH]cc(c34)C[C@H]2N(C)C1 [LYSERGIDE]
Rattus norvegicus [2]
  ED50: 0.02 µmol/kg
Rattus norvegicus [15]
  SDL: 13%
Rattus norvegicus [16]
  SDL: 13%
Rattus norvegicus [17]
  SDL: 38%
Rattus norvegicus [18]
  SDL: 89%
Rattus norvegicus [19]
  SDL: 100%
[7]
  Hill coefficient: 1.18
